Compound activity deposited in PubChem by Sanford-Burnham Center for Chemical Genomics.
hiPSC survival = increases survival of single human iPS cells | actives 0.044% (n = 360,000) | hiPSC single-cell survival, ATPlite luminescence; 100% = ROCK inhibitor wells, 0% = DMSO | survival enhancement, % at 20 µM; in the data active = survival enhancement above about 18%;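 note: cells exposed to compounds for 16 hours before the ATP read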
PfGluPho inh = PfG6PD (Plasmodium falciparum) enzyme inhibition | PfGluPho enzyme, NADPH resazurin-diaphorase fluorescence | actives 0.78% (n = 350,000) | inhibition, % at 20 µM;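 active = inhibition reaching at least a set limit at 20 µM in the primary screen, cut at about 59% in these data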;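 note: 0% = DMSO wells with substrate and 100% = DMSO wells lacking glucose-6-phosphate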
A3G deaminase = inhibitors of human APOBEC3G DNA deaminase; recombinant A3G, ssDNA deamination FAM/TAMRA fluorescence; inhibition, % at 20 µM; actives 0.28% (n = 330,000); AID 493012;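 active = inhibition of at least 40% at 20 µM, with no more than 30% in the related APOBEC3A deaminase screen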;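 note: plate controls were DMSO wells with A3G for no effect and wells lacking A3G enzyme for full effect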
Target sequence (Q9HC16 whole entry, looked up): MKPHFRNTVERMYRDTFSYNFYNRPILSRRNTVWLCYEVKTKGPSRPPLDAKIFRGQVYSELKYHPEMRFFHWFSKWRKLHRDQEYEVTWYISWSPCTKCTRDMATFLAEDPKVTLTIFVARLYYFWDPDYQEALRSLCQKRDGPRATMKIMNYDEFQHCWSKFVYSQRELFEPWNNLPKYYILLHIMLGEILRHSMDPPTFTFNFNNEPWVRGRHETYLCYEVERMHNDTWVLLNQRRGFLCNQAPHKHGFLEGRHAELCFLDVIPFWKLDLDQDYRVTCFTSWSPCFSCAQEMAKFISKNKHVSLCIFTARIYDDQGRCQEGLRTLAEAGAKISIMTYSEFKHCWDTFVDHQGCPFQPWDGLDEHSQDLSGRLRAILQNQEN
HKDC1 inhibitor = blocks human hexokinase HKDC1 activity; recombinant HKDC1, G6PDH/diaphorase resazurin coupled fluorescence; actives 0.16% (n = 340,000); AID 493160; inhibition, % at 20 µM; Q2TB90;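 active = inhibition above about 35% when tested at 20 µM, limit read from the data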;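 note: plate controls were DMSO wells with enzyme for no effect and DMSO wells lacking enzyme for full effect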
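Material: recombinant HKDC1 hexokinase; Amount: HKDC1 at 5 µg/mL; Medium: Tris pH 8.0 buffer with MgCl2, Tween-20, BSA, BME; Schedule: 90 min reaction incubation at room temperature, dark; Technique: coupled resazurin fluorescence, excitation 525 nm, emission 613 nm.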
A3A deaminase = human APOBEC3A DNA deaminase inhibition. actives 0.41% (n = 330,000). AID 493011. inhibition, % at 20 µM. recombinant A3A, FAM/TAMRA ssDNA deamination fluorescence;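 active = at least 40% inhibition at 20 µM here, with at most 30% in a related deaminase screen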;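 note: plate controls were A3A with DMSO for no effect and wells lacking A3A enzyme for full effect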
PfG6PD confirm = confirmation of Plasmodium falciparum G6PD inhibitors. shares compounds with PfGluPho inh. recombinant PfGluPho, NADPH-diaphorase-resazurin fluorescence. inhibition, % at 20 µM. actives 34% (n = 2,400). AID 504753;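 active = inhibition of at least 50% at 20 µM in any single replicate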;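 note: 0% = DMSO with substrate and 100% = DMSO lacking glucose-6-phosphate substrate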
Diaphorase 10uM = counter-screen for P. falciparum G6PD inhibitors: diaphorase inhibitors, oxidizers; shares compounds with PfGluPho inh; diaphorase-coupled resazurin reduction, fluorescence, NADPH 10 uM; inhibition, % at 20 µM; actives 39% (n = 820);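 active = average inhibition reaching 50% or more with the compound at 20 µM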;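 note: resorufin red fluorescence formed as diaphorase reduces resazurin using NADPH; 0% = DMSO with enzyme and 100% = DMSO without enzyme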
Diaph ctr 30uM = counter-screen for P. falciparum G6PD inhibitors: diaphorase inhibitors, oxidizers; shares compounds with PfGluPho inh; Diaphorase/resazurin coupled assay, resorufin fluorescence, 30 uM NADPH; inhibition, % at 20 µM; actives 29% (n = 820);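 active = inhibition averaging 50% or more, tested at 20 µM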;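 note: 0% = DMSO with enzyme and 100% = DMSO wells lacking diaphorase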
* hit, by the source's call. In the library only some 1.4% were active in any assay of this set; here they are far more common.

Screening O=C(CN1CCN(c2ccc(O)cc2)CC1)Nc1ccc(S(=O)(=O)N2CCCC2)cc1 returned hiPSC survival 1.9, PfGluPho inh 60.1*, A3G deaminase 17.3, HKDC1 inhibitor 4.1, A3A deaminase 0.1 and PfG6PD confirm 30.9.
`O=c1[nH]c(=O)c2[nH]c(=S)[nH]c2[nH]1` gave hiPSC survival -1.0, PfGluPho inh 65.9*, HKDC1 inhibitor 5.3 and PfG6PD confirm 27.9.
Screening COc1ccc(N2C(=O)CC(Sc3n[nH]c(-c4cccc(C)c4)n3)C2=O)cc1 (stereo not drawn) returned hiPSC survival -0.1, PfGluPho inh 5.8, A3G deaminase 34.2, HKDC1 inhibitor -2.7 and A3A deaminase -4.4.
Screening Cc1ccc(NC(=O)NC(=O)CN2CCN(c3ccc(O)cc3)CC2)c(C)c1 returned hiPSC survival -0.4, PfGluPho inh 72.2*, A3G deaminase 30.8, HKDC1 inhibitor 11.5, A3A deaminase 1.7 and PfG6PD confirm 39.8.
For CN(C(=O)COC(=O)c1ccc(Cl)s1)C1(C#N)CCCCC1 the results were hiPSC survival -0.5, PfGluPho inh -14.0, A3G deaminase -6.6, HKDC1 inhibitor -1.0 and A3A deaminase -2.5.
Cc1cc(F)ccc1S(=O)(=O)Nc1ccccc1C(=O)NC1CCN(Cc2ccccc2)CC1 was read as hiPSC survival 0.3, PfGluPho inh -2.6, A3G deaminase -7.0, HKDC1 inhibitor 1.6 and A3A deaminase -0.4.
For CCCCCCCCCCCCCCCC[N+](C)(C)CCN(Cc1ccc(OC)cc1)c1ncccn1 the results were hiPSC survival -5.0, PfGluPho inh 64.4*, A3G deaminase -3.1, HKDC1 inhibitor -4.7, A3A deaminase 6.4 and PfG6PD confirm 13.8.
For O=C(COc1ccccc1C(=O)O)Nc1cccc2ccccc12 the results were hiPSC survival -0.4, PfGluPho inh -14.7, A3G deaminase -2.7, HKDC1 inhibitor -0.5 and A3A deaminase -0.4.
For Cc1cccc(N2CCN(C(=O)COc3ccc4c(C)cc(=O)oc4c3C)CC2)c1C the results were hiPSC survival 0.0, PfGluPho inh -6.5, A3G deaminase -4.2, HKDC1 inhibitor 1.0 and A3A deaminase -3.3.
For Cc1nc2ccc(Cl)cc2nc(C)/c1=N\O the results were hiPSC survival 2.3, PfGluPho inh 59.5*, A3G deaminase -0.6, HKDC1 inhibitor 2.0, A3A deaminase -7.4 and PfG6PD confirm 11.4.
Screening Cc1nc(Nc2ccc(S(N)(=O)=O)cc2)sc1-c1ccccc1 returned hiPSC survival 1.6, PfGluPho inh 9.4, A3G deaminase -5.2, HKDC1 inhibitor 3.4 and A3A deaminase 0.4.
`C/C(=N\Nc1cccc([N+](=O)[O-])c1)c1cc(F)ccc1O` gave hiPSC survival 0.2, PfGluPho inh 83.8*, A3G deaminase -1.6, HKDC1 inhibitor -3.8, A3A deaminase 2.0 and PfG6PD confirm 16.1.
`O=S(=O)(Nc1cc(S(=O)(=O)N2CCOCC2)ccc1Cl)c1ccccc1` gave hiPSC survival -2.9, PfGluPho inh -23.4, A3G deaminase -6.9, HKDC1 inhibitor -0.6 and A3A deaminase -4.9.
Cn1cc(/C=C2/SC(=O)N(CC(=O)Nc3ccc4c(c3)OCO4)C2=O)c2ccccc21 was read as hiPSC survival -0.8, PfGluPho inh -21.2, A3G deaminase -0.7, HKDC1 inhibitor -5.1 and A3A deaminase -2.9.
For CC1=C(C(N)=O)C(c2ccccc2[N+](=O)[O-])n2ncnc2N1 (stereo not drawn) the results were hiPSC survival 0.2, PfGluPho inh 65.2*, A3G deaminase -0.8, HKDC1 inhibitor 2.4, A3A deaminase -0.9 and PfG6PD confirm 0.0.
For CCOC(=O)c1sc(NC(=O)c2ccncc2)c(C#N)c1C the results were hiPSC survival -0.9, PfGluPho inh 77.8*, A3G deaminase 1.4, HKDC1 inhibitor -14.7, A3A deaminase 2.8 and PfG6PD confirm 45.2.
